Experimental findings from ChEMBL document CHEMBL1629439, “High-throughput identification of antibacterials against methicillin-resistant Staphylococcus aureus (MRSA) and the transglycosylase” (Bioorg Med Chem, 2010) are described below.

One test deals with Pseudomonas aeruginosa. Put plainly: Antimicrobial activity against Pseudomonas aeruginosa ATCC 25619 after 18 to 24 hrs by alamar blue assay. The class given is functional. Conditions: Pseudomonas aeruginosa, ATCC 25619; read-out: MIC. The method, boiled down: (§1)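 Broth microdilution per NCCLS in Mueller-Hinton broth, 8-point twofold dilutions, 384-well format. Exponential-phase cells at 5 × 10^5 cells/ml incubated with compound 18–24 h at 37 °C, then 20% Alamar blue added and fluorescence read. MIC90 taken as the lowest concentration preventing at least 90% bacterial growth.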
For orientation: Resazurin is reduced to fluorescent resorufin, in cell work by metabolically active cells.

A further test has as its system Escherichia coli. Put plainly: Antimicrobial activity against Escherichia coli ATCC […] after 18 to 24 hrs by alamar blue assay. Conditions: Escherichia coli; read-out: MIC. The format is functional. The method, boiled down: as §1
The test system of test [1] is Staphylococcus aureus. Put plainly: Antimicrobial activity against Staphylococcus aureus ATCC 29213 after 18 to 24 hrs by alamar blue assay.
The test system of the next test is Acinetobacter baumannii. Kind of test: Antimicrobial activity against Acinetobacter baumannii ATCC 49139 after 18 to 24 hrs by alamar blue assay. The class given is functional. The conditions noted are these: Acinetobacter baumannii, ATCC 49139; read-out: MIC. The method, boiled down:
as §1

Test [2] concerns Staphylococcus aureus. Kind of test: Antimicrobial activity against methicillin-resistant Staphylococcus aureus ATCC 33592 after 18 to 24 hrs by alamar blue assay. The class given is functional. The conditions noted are these: Staphylococcus aureus, ATCC 33592; read-out: MIC. Put shortly:
(§2)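 Broth microdilution per NCCLS standard, Mueller-Hinton broth, 8-point twofold dilutions; exponentially growing cells at 5 10^5 cells/ml with compound, 18–24 h at 37 C; 20% Alamar blue added, fluorescence read; MIC90 taken as lowest concentration preventing at least 90% growth.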

Test [3] relates to Staphylococcus aureus. Kind of test: Antimicrobial activity against methicillin-resistant Staphylococcus aureus isolate NTUH4722 after 18 to 24 hrs by alamar blue assay. The format is functional. Put shortly:
as §2

For test [4], the system named is Stenotrophomonas maltophilia. Put plainly: Antimicrobial activity against Stenotrophomonas maltophilia ATCC 13637 after 18 to 24 hrs by alamar blue assay. The conditions noted are these: Stenotrophomonas maltophilia, ATCC 13637; read-out: MIC. The format is functional. Put shortly: as §1
The subject of a further test is Serratia marcescens. Put plainly: Antimicrobial activity against Serratia marcescens ATCC 14756 after 18 to 24 hrs by alamar blue assay. The format is functional. The conditions noted are these: Serratia marcescens, ATCC 14756; read-out: MIC. The method, boiled down:
as §1

Test [5] has as its system Staphylococcus aureus. Put plainly: Antimicrobial activity against oxacillin- and methicillin-resistant Staphylococcus aureus isolate Sa-OXA-R2 after 18 to 24 hrs by alamar blue assay. The class given is functional. The method, boiled down:
as §2

A further test concerns Bacillus subtilis. Kind of test: Antimicrobial activity against Bacillus subtilis ATCC 23857 after 18 to 24 hrs by alamar blue assay. The format is functional. The method, boiled down:
as §1

Test [6] deals with Mycolicibacterium smegmatis. Kind of test: Antimicrobial activity against Mycobacterium smegmatis BCRC 11565 after 18 to 24 hrs by alamar blue assay. The class given is functional. Conditions: Mycolicibacterium smegmatis, BCRC 11565; read-out: MIC. Put shortly: as §1

≈ marks a conversion by molar mass, not a printed value.

The term MIC denotes the lowest concentration found to suppress growth. Turning to `Cc1ccc(NS(=O)(=O)c2ccc3c(c2)NCC(C)C(=O)S3)c(Br)c1` (centres undefined), the MIC with Pseudomonas aeruginosa is above 256 µg/mL; with Escherichia coli it was above 256 µg/mL; in the test on Staphylococcus aureus [1], 2 µg/mL (≈ 4.53 µM); in the test on Acinetobacter baumannii, above 256 µg/mL; with Staphylococcus aureus [2], 8 µg/mL (≈ 18.1 µM); against Staphylococcus aureus [3] it was 16 µg/mL (≈ 36.3 µM). Further, the MIC in test [4] was above 256 µg/mL; with Serratia marcescens, above 256 µg/mL; against Staphylococcus aureus [5] it was above 64 µg/mL; with Bacillus subtilis, below 0.03 µg/mL; in [6] it was above 64 µg/mL.
`NC(=O)c1ccsc1NC(=O)c1ccc([N+](=O)[O-])o1`: the minimal inhibitory concentration (MIC) in the test with Pseudomonas aeruginosa amounted to 128 µg/mL (≈ 455 µM); with Escherichia coli it was 256 µg/mL (≈ 910 µM); against Staphylococcus aureus [1], 2 µg/mL (≈ 7.11 µM); in the test with Acinetobacter baumannii it was 12 µg/mL (≈ 42.7 µM); with Staphylococcus aureus [2], 0.25 µg/mL (≈ 0.889 µM); in the test on Staphylococcus aureus [3], 0.25 µg/mL (≈ 0.889 µM). The minimum inhibitory concentration (MIC) in test [4] is 32 µg/mL (≈ 114 µM); with Serratia marcescens, 32 µg/mL (≈ 114 µM); in the test with Staphylococcus aureus [5], 0.25 µg/mL (≈ 0.889 µM); in the test with Bacillus subtilis it was 0.06 µg/mL (≈ 0.213 µM); in [6], 0.5 µg/mL (≈ 1.78 µM).
Consider `CCc1ccccc1NS(=O)(=O)c1ccc2c(c1)NCC(C)C(=O)S2` (centres undefined), for which the MIC in the test with Pseudomonas aeruginosa is above 256 µg/mL; in the test on Escherichia coli, above 256 µg/mL; in the test on Staphylococcus aureus [1] it was 2 µg/mL (≈ 5.31 µM); in the test on Acinetobacter baumannii, above 256 µg/mL; with Staphylococcus aureus [2], 2 µg/mL (≈ 5.31 µM); against Staphylococcus aureus [3], 4 µg/mL (≈ 10.6 µM). The minimal inhibitory concentration (MIC) in test [4] is above 256 µg/mL; in the test with Serratia marcescens, above 256 µg/mL; in the test on Staphylococcus aureus [5], above 64 µg/mL; against Bacillus subtilis, below 0.03 µg/mL; in [6], above 64 µg/mL.
As for `CC1=CC(NC(=O)C(C)Oc2ccccc2)N(c2nc(C)c(C)c(O)n2)N1` (centres undefined), the MIC was above 256 µg/mL in the test with Pseudomonas aeruginosa; above 256 µg/mL with Escherichia coli; 1 µg/mL (≈ 2.71 µM) in the test with Staphylococcus aureus [1]; above 256 µg/mL in the test with Acinetobacter baumannii; 0.25 µg/mL (≈ 0.677 µM) in the test with Staphylococcus aureus [2]; 1 µg/mL (≈ 2.71 µM) in the test with Staphylococcus aureus [3]. Besides, the minimum inhibitory concentration (MIC) in test [4] was above 256 µg/mL; in the test on Serratia marcescens, above 256 µg/mL; with Staphylococcus aureus [5] it was 1 µg/mL (≈ 2.71 µM); in the test on Bacillus subtilis it was 0.25 µg/mL (≈ 0.677 µM); in test [6], 0.25 µg/mL (≈ 0.677 µM).
For `Cc1c(CC(=O)NCC(=O)O)c(=O)oc2c(C)c3occ(-c4ccc(Cl)cc4)c3cc12`, the MIC in the test on Pseudomonas aeruginosa was above 256 µg/mL; in the test with Escherichia coli it was above 256 µg/mL; against Staphylococcus aureus [1], 1.25 µg/mL (≈ 2.84 µM); in the test with Acinetobacter baumannii it was above 256 µg/mL; in the test on Staphylococcus aureus [2] it was 1.25 µg/mL (≈ 2.84 µM); with Staphylococcus aureus [3], 1.25 µg/mL (≈ 2.84 µM). Also, the minimal inhibitory concentration (MIC) in test [4] is above 256 µg/mL; with Serratia marcescens it was above 256 µg/mL; in the test on Staphylococcus aureus [5] it was 1.25 µg/mL (≈ 2.84 µM); in the test on Bacillus subtilis, above 64 µg/mL; in test [6], 1 µg/mL (≈ 2.27 µM).
`O=C(Nc1nnc(-c2ccc(F)cc2)o1)c1ccc(Cl)s1`: the MIC is above 256 µg/mL with Pseudomonas aeruginosa; above 256 µg/mL in the test with Escherichia coli; 1.2 µg/mL (≈ 3.71 µM) in the test on Staphylococcus aureus [1]; above 256 µg/mL in the test on Acinetobacter baumannii; 1.2 µg/mL (≈ 3.71 µM) with Staphylococcus aureus [2]; 1.2 µg/mL (≈ 3.71 µM) in the test on Staphylococcus aureus [3]. Besides, the minimal inhibitory concentration (MIC) was above 256 µg/mL in test [4]; above 256 µg/mL with Serratia marcescens; 1.2 µg/mL (≈ 3.71 µM) against Staphylococcus aureus [5]; 0.5 µg/mL (≈ 1.54 µM) against Bacillus subtilis; 0.5 µg/mL (≈ 1.54 µM) in [6].
With `CCC(NC(=O)Cc1c(C)c2cc3c(-c4ccc(Cl)cc4)coc3c(C)c2oc1=O)C(=O)O` (centres undefined), the minimal inhibitory concentration (MIC) is above 256 µg/mL in the test with Pseudomonas aeruginosa; above 256 µg/mL in the test on Escherichia coli; 2.5 µg/mL (≈ 5.34 µM) with Staphylococcus aureus [1]; above 256 µg/mL in the test on Acinetobacter baumannii; 5 µg/mL (≈ 10.7 µM) in the test with Staphylococcus aureus [2]; 2.5 µg/mL (≈ 5.34 µM) in the test on Staphylococcus aureus [3]. Besides, the MIC in test [4] is above 256 µg/mL; in the test on Serratia marcescens, above 256 µg/mL; against Staphylococcus aureus [5] it was 2.5 µg/mL (≈ 5.34 µM); with Bacillus subtilis it was above 64 µg/mL; in test [6] it was 1 µg/mL (≈ 2.14 µM).
In the case of `O=C(Nc1cc(Cl)c(Cl)c(Cl)c1)c1cc(Cl)cc(Cl)c1O`, the MIC came to 16 µg/mL (≈ 41.5 µM) with Pseudomonas aeruginosa; 8 µg/mL (≈ 20.8 µM) in the test on Escherichia coli; 0.125 µg/mL (≈ 0.324 µM) with Staphylococcus aureus [1]; 16 µg/mL (≈ 41.5 µM) with Acinetobacter baumannii; 0.5 µg/mL (≈ 1.3 µM) with Staphylococcus aureus [2]; 1 µg/mL (≈ 2.59 µM) against Staphylococcus aureus [3]. In addition, the minimal inhibitory concentration (MIC) in test [4] is 16 µg/mL (≈ 41.5 µM); in the test with Serratia marcescens it was 16 µg/mL (≈ 41.5 µM); against Staphylococcus aureus [5], 0.125 µg/mL (≈ 0.324 µM); against Bacillus subtilis, below 0.03 µg/mL; in test [6] it was 0.5 µg/mL (≈ 1.3 µM).
Take `O=C(Nc1nnc(-c2ccc(Cl)cc2)o1)c1ccc(C(F)(F)F)cc1`: the minimal inhibitory concentration (MIC) was above 256 µg/mL with Pseudomonas aeruginosa; above 256 µg/mL in the test on Escherichia coli; 3 µg/mL (≈ 8.16 µM) in the test on Staphylococcus aureus [1]; above 256 µg/mL in the test on Acinetobacter baumannii; 1.5 µg/mL (≈ 4.08 µM) with Staphylococcus aureus [2]; 1.5 µg/mL (≈ 4.08 µM) against Staphylococcus aureus [3]. Further, the MIC in test [4] was above 256 µg/mL; in the test with Serratia marcescens, above 256 µg/mL; in the test with Staphylococcus aureus [5], 1.5 µg/mL (≈ 4.08 µM); in the test with Bacillus subtilis, 0.5 µg/mL (≈ 1.36 µM); in test [6] it was 0.5 µg/mL (≈ 1.36 µM).
